The source made the active and inactive calls. No cut-off for these calls is given here.
Key:
[1] = target: T1, Prostaglandin G/H synthase 1 (Mus musculus, UniProt P22437); experiment: Inhibition of COX-1-mediated PGE2 production in arachidonic acid-stimulated mouse J774 cells incubated for 15 mins prior to arachidonic acid-challenge by radioimmunoassay; assay type: cell-based
T1 sequence (P22437 whole entry): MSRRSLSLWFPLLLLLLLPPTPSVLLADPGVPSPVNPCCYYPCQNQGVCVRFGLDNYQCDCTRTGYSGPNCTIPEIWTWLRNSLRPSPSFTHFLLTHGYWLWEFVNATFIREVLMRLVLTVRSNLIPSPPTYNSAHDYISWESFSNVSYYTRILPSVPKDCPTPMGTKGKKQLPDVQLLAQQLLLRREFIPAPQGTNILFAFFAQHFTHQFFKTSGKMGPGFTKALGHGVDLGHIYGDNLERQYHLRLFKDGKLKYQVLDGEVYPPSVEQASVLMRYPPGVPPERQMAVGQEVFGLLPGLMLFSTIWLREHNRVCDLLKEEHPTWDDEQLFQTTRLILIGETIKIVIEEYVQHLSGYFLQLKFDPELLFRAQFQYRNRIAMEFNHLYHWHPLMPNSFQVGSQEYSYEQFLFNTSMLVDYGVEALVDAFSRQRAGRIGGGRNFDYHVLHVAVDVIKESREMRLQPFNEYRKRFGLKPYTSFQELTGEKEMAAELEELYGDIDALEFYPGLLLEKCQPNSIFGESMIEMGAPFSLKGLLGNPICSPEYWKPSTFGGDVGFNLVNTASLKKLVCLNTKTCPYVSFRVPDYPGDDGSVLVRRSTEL
Method in brief: (§1)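 J774 murine macrophages grown in DMEM with 10% FBS and allowed to adhere for 2 h at 37 °C. Cells were pretreated with compound at 10 μM for 15 min, then given 15 μM arachidonic acid for 30 min at 37 °C. Where inhibition exceeded 50%, 0.01–1 μM was also tested. Supernatant PGE2 was measured by RIA as % inhibition versus control, in triplicate wells over three experiments. IC50 came from a sigmoidal variable-slope fit.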

J774 = experiment: Selectivity ratio of IC50 for COX1 in mouse J774 cells to IC50 for COX2 in mouse J774 cells; assay type: cell-based
Method in brief: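 Ratio of J774 IC50s, COX-1 over COX-2. For COX-1, cells were pretreated with compound for 15 min, then given 15 μM arachidonic acid for 30 min at 37 °C. For COX-2, cells received E. coli LPS 10 μg/mL for 24 h with compound at 0.01–10 μM. PGE2 was measured by RIA in triplicate wells over three experiments. IC50 came from a sigmoidal fit.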

[2] = target: T2, Prostaglandin G/H synthase 1 (Mus musculus) (UniProt P22437); experiment: Inhibition of COX-1-mediated PGE2 production in arachidonic acid-stimulated mouse J774 cells at 10 uM incubated for 15 mins prior to arachidonic acid-challenge by radioimmunoassay; assay type: cell-based
T2 sequence (whole entry): T1 sequence (P22437 whole entry)
Method in brief: as §1, with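 “h” for “h at 37 °C. Cells were pretreated with compound at 10 μM for 15 min, then given 15 μM arachidonic acid for 30 min”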

Aorta [3] = experiment: Vasorelaxation activity against KCl-induced contraction in isolated Wistar rat thoracic endothelium-denulated aortic rings in the presence of guanylate cyclase inhibitor ODQ; assay type: functional, tissue-based
Method in brief: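 Thoracic aortic rings from male Wistar rats (250–350 g), endothelium removed by rubbing; rings relaxing ≥10% to ACh 10 μM on KCl 30 mM tone were discarded. ODQ 1 μM was incubated, then rings were contracted with KCl 30 mM and given 3-fold increasing concentrations of 1 nM–10 μM.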

[4] = target: T3, Prostaglandin G/H synthase 2 (Mus musculus, UniProt Q05769); experiment: Inhibition of COX-2-mediated PGE2 production in LPS-stimulated mouse J774 cells after 24 hrs by radioimmunoassay; assay type: cell-based
T3 sequence (Q05769 whole entry): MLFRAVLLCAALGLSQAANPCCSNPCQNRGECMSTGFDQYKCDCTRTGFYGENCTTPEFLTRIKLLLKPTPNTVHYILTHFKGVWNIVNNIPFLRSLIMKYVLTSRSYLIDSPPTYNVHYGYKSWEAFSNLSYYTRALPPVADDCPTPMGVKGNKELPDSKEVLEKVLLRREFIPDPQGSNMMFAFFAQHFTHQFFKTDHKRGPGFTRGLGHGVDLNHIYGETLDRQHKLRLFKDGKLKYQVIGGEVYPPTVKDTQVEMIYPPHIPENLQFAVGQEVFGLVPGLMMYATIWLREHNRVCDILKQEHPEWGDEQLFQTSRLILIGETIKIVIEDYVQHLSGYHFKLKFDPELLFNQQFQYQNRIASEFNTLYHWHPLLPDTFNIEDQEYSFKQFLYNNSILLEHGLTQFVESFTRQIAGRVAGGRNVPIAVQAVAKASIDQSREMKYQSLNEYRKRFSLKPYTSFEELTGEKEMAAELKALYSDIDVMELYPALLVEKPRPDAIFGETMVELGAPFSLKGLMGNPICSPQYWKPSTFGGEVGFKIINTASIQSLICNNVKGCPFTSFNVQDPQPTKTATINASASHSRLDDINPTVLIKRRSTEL

Aorta [5] = experiment: Vasorelaxation activity against KCl-induced contraction in isolated Wistar rat thoracic endothelium-denulated aortic rings; assay type: functional, tissue-based
Method in brief: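 Endothelium-denuded thoracic aortic rings from male Wistar rats (250−350 g); denudation confirmed by <10% relaxation to 10 μM ACh. Rings precontracted with 30 mM KCl; compound added at 3-fold increasing concentrations, 1 nM to 10 μM. Isometric tension recorded. Emax given as % of KCl tone; pIC50 derived. Mean ± standard error of 6−10 experiments; repeated with 1 μM ODQ.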

[6] = target: T2, Prostaglandin G/H synthase 1 (Mus musculus); experiment: Inhibition of COX-1-mediated PGE2 production in arachidonic acid-stimulated mouse J774 cells at 0.1 uM incubated for 15 mins prior to arachidonic acid-challenge by radioimmunoassay; assay type: cell-based
Method in brief: as §1, with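 “h” for “h at 37 °C. Cells were pretreated with compound at 10 μM for 15 min, then given 15 μM arachidonic acid for 30 min”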

[7] = target: T2, Prostaglandin G/H synthase 1 (Mus musculus); experiment: Inhibition of COX-1-mediated PGE2 production in arachidonic acid-stimulated mouse J774 cells at 1 uM incubated for 15 mins prior to arachidonic acid-challenge by radioimmunoassay; assay type: cell-based
Method in brief: as §1, with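 “h” for “h at 37 °C. Cells were pretreated with compound at 10 μM for 15 min, then given 15 μM arachidonic acid for 30 min”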

Rattus norvegicus [8] = experiment: Antiinflammatory activity against carrageenan-induced paw edema in Sprague-Dawley rat assessed as paw weight at 40 mg/kg, po administered 4 hrs post challenge measured after 60 mins (reference value: 63.2+/-3.3 g); assay type: functional
Rattus norvegicus [9] = experiment: Antiinflammatory activity against carrageenan-induced paw edema in Sprague-Dawley rat assessed as paw weight at 20 mg/kg, po administered 4 hrs post challenge measured after 60 mins (reference value: 62.5+/-3.1 g); assay type: functional
Rattus norvegicus [10] = experiment: Antiinflammatory activity against carrageenan-induced paw edema in Sprague-Dawley rat assessed as paw weight at 40 mg/kg, po administered 4 hrs post challenge measured after 120 mins (reference value: 63.2+/-3.3 g); assay type: functional
Rattus norvegicus [11] = experiment: Antiinflammatory activity against carrageenan-induced paw edema in Sprague-Dawley rat assessed as paw weight at 20 mg/kg, po administered 4 hrs post challenge measured after 30 mins (reference value: 62.5+/-3.1 g); assay type: functional
Rattus norvegicus [12] = experiment: Antiinflammatory activity against carrageenan-induced paw edema in Sprague-Dawley rat assessed as paw weight at 20 mg/kg, po administered 4 hrs post challenge measured after 120 mins (reference value: 62.5+/-3.1 g); assay type: functional
Rattus norvegicus [13] = experiment: Antiinflammatory activity against carrageenan-induced edema in Sprague-Dawley rat assessed as right hind paw volume at 40 mg/kg, po administered 4 hrs post challenge measured after 60 mins; assay type: functional
Method in brief: (§2)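 Rats received intraplantar carrageenan. Right hind paw volume was measured 4 h after the carrageenan injection and compared with saline/carrageenan-treated controls. Oral dosing in CMC vehicle; volume recorded at 60 min after treatment.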

Rattus norvegicus [14] = experiment: Antiinflammatory activity against carrageenan-induced paw edema in Sprague-Dawley rat assessed as paw weight at 40 mg/kg, po administered 4 hrs post challenge measured after 30 mins (reference value: 63.2+/-3.3 g); assay type: functional
Rattus norvegicus [15] = experiment: Antiinflammatory activity against carrageenan-induced edema in Sprague-Dawley rat assessed as right hind paw volume at 20 mg/kg, po administered 4 hrs post challenge measured after 60 mins; assay type: functional; method in brief: as §2
Mus musculus = experiment: Analgesic activity in Swiss albino mouse abdominal constriction model assessed as reduction in acetic acid-induced writhing response for 10 mins at 20 to 40 mg/kg, po administered 30 mins prior to acetic acid-challenge measured after 5 mins relative to vehicle-treated control; assay type: functional, organism-based; conditions: Abdomen
Method in brief: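 Male Swiss albino mice (23−25 g); 0.6% acetic acid (10 mL/kg) injected ip. Stretching movements counted for 10 min, starting 5 min after administration. Oral doses in carboxymethylcellulose (CMC) vehicle, compared with vehicle-treated mice.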

[16] = target: T4, Prostaglandin G/H synthase 2 (Mus musculus) (UniProt Q05769); experiment: Inhibition of COX-2-mediated PGE2 production in LPS-stimulated mouse J774 cells at 0.001 uM after 24 hrs by radioimmunoassay; assay type: cell-based
T4 sequence (whole entry): T3 sequence (Q05769 whole entry)

Structure (SMILES) | IC50 [1] [nM] | Ratio IC50 (J774) | inhibition [2] [%] | Activity (Aorta [3]) | IC50 [4] [nM] | Emax (Aorta [5]) [%] | IC50 (Aorta [5]) [nM] | further results
Cc1c(CC(=O)O)cc(-c2ccc(S(C)(=O)=O)cc2)n1-c1ccccc1 | > 10000 | > 10 | 0 |  |  |  |  | 
Cc1c(CC(=O)OCCCO[N+](=O)[O-])cc(-c2ccc(S(C)(=O)=O)cc2)n1-c1ccccc1 | > 10000 | > 238 | 27 | inactive | 42 | 44 | > 10000 | 
COc1ccc(-n2c(-c3ccc(S(C)(=O)=O)cc3)cc(CC(=O)OCCO[N+](=O)[O-])c2C)cc1 | 6400 | 37.6 | 55 | inactive |  |  | 178 | inhibition [6]: 12%; inhibition [7]: 30%
O=[N+]([O-])OCC(CO[N+](=O)[O-])O[N+](=O)[O-] [NITROGLYCERIN] |  |  |  |  |  | 73 | 126 | 
Cc1c(CC(=O)OCCO[N+](=O)[O-])cc(-c2ccc(S(C)(=O)=O)cc2)n1-c1ccccc1 | > 10000 | > 233 | 19 | inactive |  | 65 | 1740 | 
Cc1c(CC(=O)OCCO)cc(-c2ccc(S(C)(=O)=O)cc2)n1-c1ccc(F)cc1 | > 10000 | > 256 | 21 |  | 39 |  |  | 
Cc1c(CC(=O)OCCO)cc(-c2ccc(S(C)(=O)=O)cc2)n1-c1ccccc1 | > 10000 | > 104 | 22 |  | 96 |  |  | 
CSc1ccc(-n2c(-c3ccc(S(C)(=O)=O)cc3)cc(CC(=O)OCCO[N+](=O)[O-])c2C)cc1 | > 10000 | > 588 | 0 | inactive | 17 | 65 | 457 | 
Cc1c(CC(=O)OCCO[N+](=O)[O-])cc(-c2ccc(S(C)(=O)=O)cc2)n1-c1ccc(F)cc1 | > 10000 | > 345 | 0 | inactive | 29 |  | 3390 | 
CSc1ccc(-n2c(-c3ccc(S(C)(=O)=O)cc3)cc(CC(=O)OCCO)c2C)cc1 | 3180 | 37.4 | 62 |  |  |  |  | inhibition [6]: 11%; inhibition [7]: 40%
COc1ccc(-n2c(-c3ccc(S(C)(=O)=O)cc3)cc(CC(=O)OCCO)c2C)cc1 | > 10000 | > 9.1 | 5 |  |  |  |  | 
CSc1ccc(-n2c(-c3ccc(S(C)(=O)=O)cc3)cc(CC(=O)OCCCO[N+](=O)[O-])c2C)cc1 | > 10000 | > 370 | 0 | inactive |  |  | > 10000 | 
COc1ccc(-n2c(-c3ccc(S(C)(=O)=O)cc3)cc(CC(=O)OCCCO)c2C)cc1 | > 10000 | > 14.3 | 27 |  |  |  |  | 
CSc1ccc(-n2c(-c3ccc(S(C)(=O)=O)cc3)cc(CC(=O)O)c2C)cc1 | > 10000 | > 769 | 45 |  | 13 |  |  | 
Cc1c(CC(=O)OCCCO[N+](=O)[O-])cc(-c2ccc(S(C)(=O)=O)cc2)n1-c1cccc(F)c1 | 1100 | 151 | 75 | inactive | 7.3 | 39 | > 10000 | Activity (Rattus norvegicus [8]): 44.9 g; Activity (Rattus norvegicus [9]): 45.1 g; Activity (Rattus norvegicus [10]): 36.8 g; inhibition [6]: 20%; Activity (Rattus norvegicus [11]): 43.2 g; Activity (Rattus norvegicus [12]): 40.7 g; Activity (Rattus norvegicus [13]): 1.96 mL; Activity (Rattus norvegicus [14]): 45.5 g; inhibition [7]: 50%; Activity (Rattus norvegicus [15]): 2.05 mL; Activity (Mus musculus): inactive
Cc1c(CC(=O)OCCCO)cc(-c2ccc(S(C)(=O)=O)cc2)n1-c1ccc(F)cc1 | > 10000 | > 179 | 0 |  | 56 |  |  | 
Cc1c(CC(=O)OCCCO[N+](=O)[O-])cc(-c2ccc(S(C)(=O)=O)cc2)n1-c1ccc(F)cc1 | > 10000 | > 269 | 28 | inactive | 37.2 | 41 | > 10000 | 
COc1ccc(-n2c(-c3ccc(S(C)(=O)=O)cc3)cc(CC(=O)OCCCO[N+](=O)[O-])c2C)cc1 | > 10000 | > 4170 |  | inactive | 2.4 |  | > 10000 | inhibition [7]: 0%; inhibition [16]: 39%
Cc1c(CC(=O)O)cc(-c2ccc(S(C)(=O)=O)cc2)n1-c1ccc(F)cc1 | > 10000 | > 20 |  |  | 500 |  |  | 
CSc1ccc(-n2c(-c3ccc(S(C)(=O)=O)cc3)cc(CC(=O)OCCCO)c2C)cc1 | > 10000 | > 38.5 | 36 |  |  |  |  | 
